5HT1E antag – 5-HT1E (human) receptor antagonism. P28566. CHO 5-HT1E Ga15 NFAT-bla reporter, FRET, antagonist. inhibition, % at 6 µM. 65,000 tested, 0.99% active. AID 571;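 active means inhibition above a set limit, the mean inhibition across every tested compound plus 3 SD, cut at about 29% in these data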;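 further: signal is the 460 over 535 nm emission ratio of beta-lactamase substrate; 0% = agonist plus DMSO wells and 100% = wells without agonist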
5HT1a ag – activates the human 5-HT1a serotonin receptor. 65,000 tested, 0.56% active. P08908. AID 567. CHO 5-HT1a Ga15 NFAT-bla reporter, FRET ratio; 0% basal, 100% maximal reference agonist. activation, % at 10 µM;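 active means activation above the screen-wide mean activation plus 3 SD, cut at about 19% in these data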;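 further: 0% = DMSO wells and 100% = 5-CT at EC100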
Target sequence (P08908 whole entry, looked up): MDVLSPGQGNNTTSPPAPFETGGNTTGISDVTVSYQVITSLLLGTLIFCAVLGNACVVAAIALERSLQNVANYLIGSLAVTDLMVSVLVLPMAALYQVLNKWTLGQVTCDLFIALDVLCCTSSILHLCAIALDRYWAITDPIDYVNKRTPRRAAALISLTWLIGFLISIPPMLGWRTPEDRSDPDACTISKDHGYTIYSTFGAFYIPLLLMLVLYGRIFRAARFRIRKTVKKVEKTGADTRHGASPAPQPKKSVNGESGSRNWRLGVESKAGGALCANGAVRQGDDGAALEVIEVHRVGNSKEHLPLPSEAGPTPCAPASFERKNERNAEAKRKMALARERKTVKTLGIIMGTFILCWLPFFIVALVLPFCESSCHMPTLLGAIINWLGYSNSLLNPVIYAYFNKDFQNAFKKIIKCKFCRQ
HEK293 NFkB inh – inhibitors of the PMA/ionomycin-induced NF-kB reporter in HEK293 cells. 62,000 tested, 0.21% active. inhibition, % at 3 µM. HEK-293 NF-kB luciferase reporter, luminescence. AID 465;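 active means inhibition above the mean of all tested compounds plus 3 SD, cut at about 40% in these data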;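 further: 0% = stimulated DMSO wells and 100% = 10 µM reference inhibitor 5653914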
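Reagent: PMA plus ionomycin mix as NF-kB-activating stimulus. Assay system: NF-kB luciferase reporter HEK-293 cells. Technique: luminescence from luciferase substrate reagent. Incubation: 1 h compound pre-incubation, 16 h PMA/ionomycin at 37 °C. Benchmarks: DMSO only as uninhibited control, 10 µM reference inhibitor as full inhibition. Repeats: tested once.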
5HT1a antag – blocks the human serotonin 5-HT1a receptor; AID 612; CHO 5-HT1a Ga15 NFAT-bla reporter, antagonist mode; P08908; inhibition, % at 10 µM; 62,000 tested, 0.68% active;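 active means inhibition above the mean of all tested compounds plus 3 SD, cut at about 43% in these data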;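 further: receptor stimulated by 5-CT agonist at 100 nM near EC80; beta-lactamase reporter measured by ratiometric fluorescence of a cleavable substrate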
5HT1E ag – agonists of human 5-HT1E serotonin receptor; AID 574; P28566; activation, % at 6 µM; 65,000 tested, 0.69% active; CHO 5-HT1E Ga15 NFAT-bla reporter, FRET; 0% DMSO wells, 100% control agonist wells;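 active means activation above a set limit, the screen-wide mean activation plus 3 SD, cut at about 8.5% in these data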;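 further: 100% = positive control agonist at 1 µM giving full maximal response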
Jurkat viability – cytotoxic compounds reducing Jurkat cell viability. 56,000 tested, 1.2% active. inhibition, % at 4 µM. Jurkat E6.1 viability, ATP luminescence, 48 h;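 active means inhibition above the mean inhibition of all tested compounds plus 3 SD, cut at about 28% in these data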
Numbers without * were called inactive; . = no result given. Only some compounds are listed: those with a hit (about 3.3% of all), similar ones and a draw of the others.

SMILES | 5HT1E antag | 5HT1a ag | HEK293 NFkB inh | 5HT1a antag | 5HT1E ag | Jurkat viability
Nc1nc(C2CCCN2S(=O)(=O)c2ccc(Cl)cc2)cs1 (configuration not stated) | 3 | -3 | 4 | -4 | -1 | 9
COc1ccc(C2=CC(c3ccc(Cl)cc3)n3cnnc3N2)cc1OC (configuration not stated) | 35* | -7 | 11 | 40 | -1 | .
Cc1ccc(-n2nc3c([n+]2[O-])CCc2c-3no[n+]2[O-])cc1 | 74* | -5 | 15 | 73* | -2 | 4
COc1ccc(C2CC(c3c(O)cc(C)oc3=O)=NCCS2)c(OC)c1 (configuration not stated) | 65* | -4 | 25 | 39 | -1 | 95*
c1ccc(Cn2nnnc2C(c2cccs2)N2CCc3ccccc3C2)cc1 (configuration not stated) | 13 | 0 | 11 | 52* | -1 | -2
CCOC(=O)COc1cccc2c(=O)n(CC(=O)N3CCc4ccccc43)ccc12 | 16 | -1 | 10 | 6 | 1 | 2
CCOc1ccc(-c2noc(CCC(=O)O)n2)cc1 | -7 | -3 | 37 | -6 | 1 | 0
O=C(CCSc1nnc2scc(-c3ccccc3)n12)NCc1ccc2c(c1)OCO2 | 18 | 1 | 6 | 3 | -1 | -6
CCN(CC)c1ccc2cc(-c3nc4ccccc4[nH]3)c(=O)oc2c1 | 49* | -6 | 3 | 27 | 0 | 4
COc1ccc(-c2nn(C)c(=O)c3ccccc23)cc1NC(=O)Cn1nc(C)c2ccccc2c1=O | 38* | 0 | 33 | 16 | 1 | 13
CCOC(=O)CSc1nc2c(sc(=S)n2Cc2ccco2)c(=O)n1-c1ccccc1 | 9 | 0 | 12 | 55* | -2 | .
CC1(C)Cc2nc3sc4c(SCC(=O)NCc5ccco5)ncnc4c3cc2CO1 | 11 | -3 | 7 | 22 | 0 | 78*
CCOC(=O)N1CCN(S(=O)(=O)c2ccc(F)c(C(=O)Nc3cccc(C)c3C)c2)CC1 | -6 | 0 | 11 | -6 | 0 | -1
Cc1ccc(S(=O)(=O)NCCSc2nnnn2-c2cc(C)ccc2C)cc1 | -11 | 0 | 16 | 1 | 0 | 2
CC(C)COC(=O)NCCCOC(=O)Nc1ccccc1 | -3 | 224* | 7 | 18 | 0 | 8
COc1ccc(-c2nnc(NC(=O)c3ccccc3C)o2)cc1 | -16 | -1 | -10 | 7 | 1 | 43*
COc1ccc(-c2nnc(NC(=O)c3ccc(S(=O)(=O)N4CCCc5ccccc54)cc3)o2)cc1 | -2 | -1 | 15 | 62* | 0 | -2
O=C(NCCCn1ccnc1)c1ccncc1 | -7 | 0 | 16 | 0 | 1 | 0
Cc1ccc(S(=O)(=O)N2CCCN(S(=O)(=O)c3ccc(C)cc3)CC2)cc1 | 1 | 1 | 8 | 4 | 19* | 3
Cc1ccc(-c2nsc3c(N4CCC(C(N)=O)CC4)ncnc23)cc1 | -9 | -3 | 42* | -16 | 0 | 0
Cn1c(=O)c2cc(S(=O)(=O)Nc3ccc4c(c3)OCO4)ccc2n(C)c1=O | 4 | -1 | 11 | 24 | -1 | 4
Cc1oc(-c2cccs2)nc1CS(=O)CC(=O)NC1CCCCCC1 (configuration not stated) | 0 | -2 | -9 | 8 | 0 | -7
COC(=O)c1ccc(NC(=O)CSc2nnc(COc3ccccc3)n2C)cc1 | -7 | -1 | 10 | 0 | 0 | 2
CSc1nn(CCc2ccncc2)c(=S)s1 | -4 | -1 | 0 | 0 | -1 | -7
O=C(Nc1ccc(F)cc1)N1CCN(c2nc3ccccc3s2)CC1 | -12 | 1 | 26 | -6 | 12* | 10
SMILES | 5HT1E antag | 5HT1a ag | HEK293 NFkB inh | 5HT1a antag | 5HT1E ag | Jurkat viability
COC(=O)/C=C/S(=O)(=O)c1ccc(NC(C)=O)cc1 | 67* | -6 | 2 | 82* | 0 | 71*
O=C(NCCCn1ccnc1)c1ccco1 | -5 | 20* | 1 | -10 | 0 | 0
c1ccc(-c2cccc(-c3ccccn3)n2)nc1 | 45* | -2 | 86* | 59* | -2 | 87*
CC(O)CNc1nc2c(c(=O)n(C)c(=O)n2C)n1Cc1cccc(Br)c1 (configuration not stated) | 1 | 1 | 6 | -7 | 0 | 28*
O=C(NCc1cccnc1)C1c2ccccc2C(=O)N1Cc1ccco1 (configuration not stated) | -7 | -1 | -1 | 1 | 0 | -8
COc1ccccc1-c1nnc(Nc2nc3c(OC)cccc3s2)o1 | 53* | -5 | 6 | 51* | 1 | 87*
CC(C)n1c(Nc2ccccc2)nc2ccccc21 | 8 | 0 | 5 | 8 | -2 | 1
COc1ccc(-n2c(SCC(N)=O)nnc2-c2ccccc2F)cc1 | -5 | 2 | 7 | -11 | 1 | -5
CCOC(=O)C1=C(C)NC(=O)NC1c1ccc2c(c1)OCCO2 (configuration not stated) | -3 | -4 | 18 | 8 | 0 | 4
Cc1ccccc1-n1c(SCC(=O)c2cc(C)n(C)c2C)nnc1-c1ccncc1 | 5 | -1 | 11 | -13 | 0 | 12
Cc1cc(N2CCOCC2)nc(NCc2ccccc2)n1 | 33* | -4 | 13 | 4 | 0 | 9
Cc1ccc(NC(=O)CC2SC3=NCCCN3C2=O)c(C)c1 (configuration not stated) | -10 | 1 | 7 | -23 | 0 | 0
COc1ccc(C2=Nn3c(nnc3-c3ccccc3)SC2)cc1OC | 49* | 3 | . | . | 1 | .
C=CCn1c(N)c(C(=O)NCCC2=CCCCC2)sc1=S | -10 | 0 | 6 | -23 | -1 | .
Cc1ccc(C)c(N2CCN(C(c3ccncc3)c3nnnn3Cc3ccccc3)CC2)c1 (configuration not stated) | 2 | 0 | -9 | -174 | 36* | 5
c1ccc(C(Cc2nc(-c3ccncc3)no2)c2ccccc2)cc1 | 4 | -1 | 22 | 37 | -1 | 58*
CCCC(=O)c1c(NC(C)C)cc(C)oc1=O | 21 | -7 | -2 | 7 | -1 | 4
CCC(=O)NCCc1cc2cc(C)c(C)cc2[nH]c1=O | -1 | 224* | 0 | 1 | 0 | 1
O=C(CCn1c(=S)[nH]c2cc3c(cc2c1=O)OCO3)N1CCN(C2CCCCC2)CC1 | -3 | 1 | 12 | 4 | -1 | .
Cc1noc(C)c1CSc1nc2ccccc2c(=O)n1-c1ccccc1 | 21 | 1 | 32 | 31 | 0 | 89*
Oc1ccc(COCc2ccccc2)c2cccnc12 | 47* | -2 | 7 | 12 | 0 | 68*
CCCc1nn(C)c2c1C(c1cccnc1)C(C#N)=C(N)O2 (configuration not stated) | -7 | 0 | . | . | 0 | .
COC(=O)c1sccc1NC(=O)c1cc2c(s1)CCCC2 | 7 | 30* | 1 | 40 | -1 | -6
COc1ccc(C(=O)N2CCN(C(=O)c3cc(OC)c(OC)c(OC)c3)CC2)cc1 | -10 | 1 | 4 | -4 | 1 | -8

Screens: PubChem BioAssay, The Scripps Research Institute Molecular Screening Center
